# Results as given in ChEMBL document CHEMBL3085761, “Synthesis, anticonvulsant and anti-inflammatory studies of new 1,4-dihydropyridin-4-yl-phenoxyacetohydrazones” (Eur J Med Chem, 2013).
# How the values were obtained:
# Type in all cases: functional
# Rattus norvegicus [1] = test: Antiinflammatory activity in Wistar rat assessed as inhibition of carrageenan-induced paw edema at 20 mg/kg administered 30 mins prior to carrageenan-challenge measured after 3 hrs by plethysmographic analysis relative to control
# Summary of the method: (§1)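 Male or female Wistar rats (100–150 g), five per group, fasted overnight; 20 mg/kg given by stomach tube in 5 mL water. 30 min later 0.05 mL 1% carrageenan s.c. into left hind paw plantar side; paw volume by mercury plethysmography at 0, 30, 60, 120, 180 min; percent inhibition versus control, one-way ANOVA with Dunnett's test.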
# Rattus norvegicus [2] = test: Antiinflammatory activity in Wistar rat assessed as inhibition of carrageenan-induced paw edema at 20 mg/kg administered 30 mins prior to carrageenan-challenge measured after 2 hrs by plethysmographic analysis relative to control; summary of the method: as §1
# Rattus norvegicus [3] = test: Antiinflammatory activity in Wistar rat assessed as inhibition of carrageenan-induced paw edema at 20 mg/kg administered 30 mins prior to carrageenan-challenge measured after 1 hr by plethysmographic analysis relative to control; summary of the method: as §1
# Rattus norvegicus [4] = test: Antiinflammatory activity in Wistar rat assessed as inhibition of carrageenan-induced paw edema at 20 mg/kg administered 30 mins prior to carrageenan-challenge measured after 30 mins by plethysmographic analysis relative to control; summary of the method: as §1
# Mus musculus [5] = test: Anticonvulsant activity in ip dosed mouse assessed as protection against maximal electroshock-induced epileptic seizures after 4 hrs; conditions: read-out: MED
# Summary of the method: (§2)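 Mice (20–40 g), groups of six to ten; i.p. doses 30, 100 and 300 mg/kg; tested at 0.5 and 4 h. Stimulus 50 mA, 60 Hz, 0.2 s via corneal electrodes primed with anaesthetic electrolyte; abolition of hindlimb tonic extension scored as protection. Value is the minimal dose protecting at least 50% of animals.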
# Mus musculus [6] = test: Anticonvulsant activity in ip dosed mouse assessed as protection against maximal electroshock-induced epileptic seizures after 0.5 hrs; conditions: read-out: MED; summary of the method: as §2
SMILES,inhibition in vivo at 20 mg/kg (Rattus norvegicus [1]) [%],inhibition in vivo at 20 mg/kg (Rattus norvegicus [2]) [%],inhibition in vivo at 20 mg/kg (Rattus norvegicus [3]) [%],inhibition in vivo at 20 mg/kg (Rattus norvegicus [4]) [%],minimal effective dose (Mus musculus [5]) [mg/kg],minimal effective dose (Mus musculus [6]) [mg/kg]
O=C(O)Cc1ccccc1Nc1c(Cl)cccc1Cl [DICLOFENAC SODIUM],65.3,61.1,41,16.7,,
O=C1NC(=O)C(c2ccccc2)(c2ccccc2)N1 [PHENYTOIN],,,,,30,30
